Values after ≈ are worked out from the molar mass of the structure shown. Active and inactive are the calls of the source. No cut-off for these calls is given here.
Key:
Assay type in all cases: functional
[1] = test system: Bacillus subtilis; test: Antibacterial activity against Bacillus subtilis MTCC 121 at 2 mg/ml after 24 hrs by agar well diffusion method; conditions: MTCC 121, 24 h, read-out: DIZ
Method in brief: (§1)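 Cultures adjusted to 0.5 McFarland and left 15 min on agar for adsorption. 8 mm wells bored and loaded with compound at 2.0 mg/mL in DMSO. Incubated 37 °C for 24 h. Growth-inhibition zone diameter (mm) read with a zone scale and reported as the average. DMSO served as negative control and ciprofloxacin as positive control.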

[2] = test system: Escherichia coli; test: Antibacterial activity against Escherichia coli MTCC 1652 after 24 hrs by agar well diffusion method; conditions: MTCC 1652, 24 h
Method in brief: (§2)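 MIC by modified agar well diffusion. Two-fold serial dilutions (DMSO stock diluted in sterile distilled water), range 256 to 0.5, placed in wells in triplicate. Agar was pre-seeded with 100 standardized inoculum at 10⁶ cfu/mL. Incubated aerobically at 37 °C for 24 h. MIC taken as lowest concentration giving a clear zone, i.e. complete growth inhibition.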

[3] = test system: Pseudomonas aeruginosa; test: Antibacterial activity against Pseudomonas aeruginosa MTCC 741 after 24 hrs by agar well diffusion method; conditions: MTCC 741, 24 h; method in brief: as §2
[4] = test system: Pseudomonas aeruginosa; test: Antibacterial activity against Pseudomonas aeruginosa MTCC 741 at 2 mg/ml after 24 hrs by agar well diffusion method; conditions: for zone of inhibition at 2000 µg/mL: MTCC 741, 24 h, read-out: DIZ; method in brief: as §1
[5] = test system: Staphylococcus aureus; test: Antibacterial activity against Staphylococcus aureus MTCC 96 at 2 mg/ml after 24 hrs by agar well diffusion method; conditions: MTCC 96, 24 h, read-out: DIZ; method in brief: as §1
[6] = test system: Staphylococcus aureus; test: Antibacterial activity against Staphylococcus aureus MTCC 96 after 24 hrs by agar well diffusion method; conditions: MTCC 96, 24 h; method in brief: as §2
[7] = test system: Bacillus subtilis; test: Antibacterial activity against Bacillus subtilis MTCC 121 after 24 hrs by agar well diffusion method; conditions: MTCC 121, 24 h; method in brief: as §2
[8] = test system: Aspergillus niger; test: Antifungal activity against Aspergillus niger assessed as inhibition of mycelial growth at 4 mg/ml after 7 days; conditions: 168 h, read-out: GI
Method in brief: (§3)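 Poisoned food method. Molds grown on Sabouraud dextrose agar at 25 °C for 7 days to provide inocula. Molten SDA (45 °C) dosed with compound at 4.0 mg/mL in DMSO, then solidified. 8 mm fungal plugs from colony margins placed centrally. Incubated 25 °C for 7 days, in triplicate. % mycelial growth inhibition calculated from colony diameters versus DMSO control. Fluconazole served as positive control.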

[9] = test system: Aspergillus flavus; test: Antifungal activity against Aspergillus flavus assessed as inhibition of mycelial growth at 4 mg/ml after 7 days; conditions: 168 h, read-out: GI; method in brief: as §3
[10] = test system: Penicillium sp.; test: Antifungal activity against Penicillium sp. assessed as inhibition of mycelial growth at 4 mg/ml after 7 days; conditions: 168 h, read-out: GI; method in brief: as §3
[11] = test system: Escherichia coli; test: Antibacterial activity against Escherichia coli MTCC 1652 at 2 mg/ml after 24 hrs by agar well diffusion method; conditions: for zone of inhibition at 2000 µg/mL: MTCC 1652, 24 h, read-out: DIZ; method in brief: as §1

SMILES | zone of inhibition at 2000 µg/mL [1] [mm] | MIC [2] [µg/mL] | MIC [3] [µg/mL] | zone of inhibition at 2000 µg/mL [4] [mm] | zone of inhibition at 2000 µg/mL [5] [mm] | MIC [6] [µg/mL] | MIC [7] [µg/mL] | inhibition of growth at 4000 µg/mL [8] [%] | inhibition of growth at 4000 µg/mL [9] [%] | inhibition of growth at 4000 µg/mL [10] [%] | diameter of the inhibition zone (DIZ) [4] | diameter of the inhibition zone (DIZ) [11] | zone of inhibition at 2000 µg/mL [11] [mm]
O=C(O)c1cn(C2CC2)c2cc(N3CCNCC3)c(F)cc2c1=O [CIPROFLOXACIN] | 24 | 5 (≈ 15.1 µM) | 5 (≈ 15.1 µM) | 22 | 26.6 | 5 (≈ 15.1 µM) | 5 (≈ 15.1 µM) |  |  |  |  |  | 
OC(Cn1cncn1)(Cn1cncn1)c1ccc(F)cc1F [FLUCONAZOLE] |  |  |  |  |  |  |  | 81.1 | 77.7 | 83.3 |  |  | 
Cc1nnc2sc3cc4ccccc4c-3nn12 | 15.3 |  |  |  | 14.6 | 256 (≈ 1070 µM) | 256 (≈ 1070 µM) | 50 | 48.8 | 52.5 | inactive | inactive | 
CC(C)c1nnc2sc3cc4ccccc4c-3nn12 | 17.3 |  |  |  | 15.6 | 128 (≈ 477 µM) | 128 (≈ 477 µM) | 48.8 | 50 | 44.4 | inactive | inactive | 
Cc1cccc2c3nn4cnnc4sc-3cc12 | 28.6 | 64 (≈ 266 µM) | 128 (≈ 533 µM) | 18.3 | 25.3 | 16 (≈ 66.6 µM) | 4 (≈ 16.6 µM) | 71.1 | 68.8 | 66.6 |  |  | 20.6
c1ccc(-c2nnc3sc4cc5ccccc5c-4nn23)cc1 | 15 |  |  |  | 14.6 | 256 (≈ 847 µM) | 256 (≈ 847 µM) | 45.5 | 48.8 | 51.1 | inactive | inactive | 
CC(C)c1nnc2n1N=C1c3ccccc3CC1S2 (stereo unspecified) | 24.6 | 64 (≈ 237 µM) | 32 (≈ 118 µM) | 19.3 | 28.6 | 4 (≈ 14.8 µM) | 16 (≈ 59.2 µM) | 53.3 | 51.1 | 51.1 |  |  | 20.6
Cc1cccc2c1CC1Sc3nnc(C(C)C)n3N=C21 (stereo unspecified) | 27 | 32 (≈ 113 µM) | 32 (≈ 113 µM) | 20.3 | 28.6 | 4 (≈ 14.1 µM) | 8 (≈ 28.1 µM) | 63.3 | 61.1 | 65.5 |  |  | 21.6
c1ccc(-c2nnc3n2N=C2c4ccccc4CC2S3)cc1 (stereo unspecified) | 16.3 | 64 (≈ 210 µM) | 256 (≈ 841 µM) | 14.6 | 20.6 | 64 (≈ 210 µM) | 128 (≈ 421 µM) | 51.1 | 48.8 | 50 |  |  | 18.3
CCc1nnc2n1N=C1c3cccc(C)c3CC1S2 (stereo unspecified) | 28 | 32 (≈ 118 µM) | 32 (≈ 118 µM) | 19.3 | 26.6 | 8 (≈ 29.6 µM) | 4 (≈ 14.8 µM) | 64.4 | 63.3 | 65.5 |  |  | 21
CCCc1nnc2n1N=C1c3ccccc3CC1S2 (stereo unspecified) | 25 | 64 (≈ 237 µM) | 64 (≈ 237 µM) | 18.6 | 27.3 | 8 (≈ 29.6 µM) | 16 (≈ 59.2 µM) | 55.5 | 52.5 | 53.3 |  |  | 19.3
c1ccc2c3nn4cnnc4sc-3cc2c1 | 16 |  |  |  | 14.3 | 256 (≈ 1130 µM) | 128 (≈ 566 µM) | 53.3 | 50 | 51.1 | inactive | inactive | 
Cc1cccc2c3nn4c(C)nnc4sc-3cc12 | 18.6 | 64 (≈ 252 µM) | 128 (≈ 503 µM) | 15.6 | 20.3 | 64 (≈ 252 µM) | 64 (≈ 252 µM) | 53.3 | 50 | 51.1 |  |  | 18.6
Cc1cccc2c3nn4c(C(C)C)nnc4sc-3cc12 | 19.3 | 128 (≈ 453 µM) | 256 (≈ 907 µM) | 14.6 | 17.6 | 128 (≈ 453 µM) | 64 (≈ 227 µM) | 65.5 | 61.1 | 63.3 |  |  | 15
Cc1nnc2n1N=C1c3ccccc3CC1S2 (stereo unspecified) | 16.3 |  |  |  | 14.6 | 256 (≈ 1060 µM) | 128 (≈ 528 µM) | 53.3 | 51.1 | 55.5 | inactive | inactive | 
CCc1nnc2sc3cc4ccccc4c-3nn12 | 17.6 |  |  |  | 16.3 | 128 (≈ 503 µM) | 128 (≈ 503 µM) | 48.8 | 45.5 | 50 | inactive | inactive | 
c1ccc2c(c1)CC1Sc3nncn3N=C21 (stereo unspecified) | 17.6 |  |  |  | 15.3 | 128 (≈ 561 µM) | 128 (≈ 561 µM) | 51.1 | 52.5 | 51.1 | inactive | inactive | 

— ChEMBL document CHEMBL1828500, “Synthesis and biological evaluation of dihydroindeno and indeno [1,2-e] [1,2,4]triazolo [3,4-b] [1,3,4]thiadiazines as antimicrobial agents” (2011)
